CHO parental Ca: counter-screen: ATP calcium response change in parental CHO cells. parental CHO-K1, ATP-induced calcium, Fluo-8 fluorescence. inhibition, % at 5.6 µM. 330,000 compounds, 0.63% hits;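 active = inhibition above that plate's mean sample inhibition plus 3 SD, cut at about 26% in these data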;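 also: 0% = ATP-challenged DMSO wells and 100% = DMSO wells without ATP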
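Assay system: untransfected parental CHO cell line. Also added: ATP agonist challenge. Dosing: one dose, 5.6 µM nominal. Measured by: Fluo-8 fluorescence. Read-out: % inhibition. Benchmarks: ATP wells versus no-ATP DMSO wells. Repeats: no replicates.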
TAAR1 agonist: human TAAR1 agonism; Q96RJ0; CHO RD-HGA16 TAAR1, Fluo-8 calcium fluorescence; vehicle wells 0%, saturating PEA agonist 100%; activation, % at 3 µM; 360,000 compounds, 0.99% hits;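 active = activation above the mean activation of all test compounds in the run plus 3 SD, cut at about 38% in these data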
Target sequence (Q96RJ0 whole entry, looked up): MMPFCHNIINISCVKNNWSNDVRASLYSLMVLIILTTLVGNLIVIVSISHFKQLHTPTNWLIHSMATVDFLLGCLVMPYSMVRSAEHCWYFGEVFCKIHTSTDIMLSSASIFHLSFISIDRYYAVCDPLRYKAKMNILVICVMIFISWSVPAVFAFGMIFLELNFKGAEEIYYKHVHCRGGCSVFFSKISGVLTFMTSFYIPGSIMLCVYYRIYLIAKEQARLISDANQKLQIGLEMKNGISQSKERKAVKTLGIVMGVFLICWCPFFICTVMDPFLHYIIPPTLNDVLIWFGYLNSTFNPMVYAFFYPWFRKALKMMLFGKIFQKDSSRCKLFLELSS
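Test system: RD-HGA16 (CHO) cells co-expressing Gα16 and hTAAR1 | Doses: Single dose, 3 µM | Schedule: 17-24 h seeding, 75 min 37 °C dye, 30 min RT | Evaluation: % activation from peak over basal fluorescence ratio, DMSO-to-PEA scaled | Technique: Kinetic Fluo-8 calcium fluorescence | Benchmarks: Low control DMSO, high control PEA (EC100)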
OX1R antag-1: antagonists of human orexin 1 receptor (OX1R) | O43613 | OX1R-expressing cells, FRET antagonist read-out | 330,000 compounds, 1.8% hits | inhibition, % at 6.6 µM; in the data active = inhibition mostly above about 38%, no sharp cut-off; inactive = mostly below about 40%;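 also: 0% = agonist challenge alone and 100% = reference antagonist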
GPR7 antag: human neuropeptides B/W receptor 1 antagonism | inhibition, % at 4.4 µM | GPR7-expressing cells, fluorescence antagonist assay | P48145 | 290,000 compounds, 1.1% hits | AID 1861; in the data active = inhibition above about 16%, passing the limit was not always enough;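 also: cells stimulated with the agonist NPW; 0% = agonist with vehicle and 100% = vehicle without agonist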
TAAR1 antagonist: antagonists of human TAAR1; AID 624466; Q96RJ0; inhibition, % at 3 µM; 360,000 compounds, 1.5% hits; CHO RD-HGA16 TAAR1, Fluo-8 calcium fluorescence, antagonist;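 active = inhibition above a per-plate cutoff, the mean inhibition of test compounds on that plate plus 3 SD, cut at about 49% in these data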;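 also: 0% = DMSO plus EC80 beta-PEA response and 100% = DMSO alone without agonist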
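test system = CHO RD-HGA16 cells bearing hTAAR1 | replication = singlicate | controls = DMSO-only wells and EC80 β-PEA-stimulated wells | reagent = EC80 β-phenethylamine stimulus | read-out basis = percent inhibition of PEA-evoked calcium signal, max/basal emission ratio | schedule = seeding 17-24 h prior, 75-min 37 °C, 30-min RT dye loading | signal = kinetic Fluo-8 calcium fluorescence measurement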
OX1R antag-2: human HCRTR1 antagonism. CHO/OX1R cells, Fluo-8 calcium fluorescence, orexin A. 330,000 compounds, 0.43% hits. inhibition, % at 5 µM;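 active = inhibition above its plate's threshold, mean inhibition of all tested compounds on the plate plus 3 SD, cut at about 37% in these data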;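 also: 0% = orexin A challenge wells and 100% = SB-334867-A antagonist wells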
GPR7 antag cf: human GPR7 antagonism, confirmation assay. shares compounds with GPR7 antag. GPR7-expressing cells, calcium fluorescence antagonist mode. inhibition, % at 4.4 µM. 2,400 compounds, 52% hits. AID 1952; in the data active = inhibition above about 24%;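 also: stimulated with the GPR7 agonist NPW; 0% = agonist plus vehicle and 100% = vehicle alone without agonist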
MCHR1 antagonist: counter-screen for GPR7 antagonists: antagonists of human MCHR1; inhibition, % at 4.4 µM; AID 2148; shares compounds with GPR7 antag; MCHR1-expressing cells, fluorescence antagonist assay; 2,400 compounds, 62% hits; in the data active = inhibition above about 22%;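 also: 0% = vehicle with agonist and 100% = vehicle without agonist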
Active calls of the source: *; nt = not tested or not shown. Hits are enriched below; roughly 4.5% of the tested compounds scored in any of these assays.

SMILES	CHO parental Ca	TAAR1 agonist	OX1R antag-1	GPR7 antag	TAAR1 antagonist	OX1R antag-2	GPR7 antag cf	MCHR1 antagonist
COc1ccc(CN2C[C@@]3(O)CC[C@@H](O)[C@@H](OC)[C@@H]3[C@@]2(C)[C@H](O)CC=C(C)C)cc1	nt	0	nt	nt	7	nt	nt	nt
CCCCCOC(=O)c1c(N)n(CCOC)c2nc3ccccc3nc12	-8	11	33	-6	-16	-32	nt	nt
C=CCOc1ccc(CN(C)CC(O)COc2cccc3ccccc23)cc1 (configuration not stated)	2	19	7	33*	9	-4	47*	39*
O=C1CCN(S(=O)(=O)c2ccc(Cl)cc2)CCN1	-12	3	10	0	-8	-11	nt	nt
O=S(=O)(Cc1ccc(Cl)cc1)NCc1cccnc1	-13	7	12	25*	-2	-15	-4	-3
O=C(CNC(=O)c1ccco1)OCc1c(F)cccc1Cl	-5	24	8	25*	13	2	0	7
COc1c(C)cc(C(O)c2ncc(-c3ccc4ccccc4c3)[nH]2)cc1C (configuration not stated)	nt	8	nt	nt	-14	nt	nt	nt
O=C1c2cccc3c([N+](=O)[O-])ccc(c23)C(=O)N1O	-2	-2	21	17	-40	-14	nt	nt
Cc1cc(NC(=O)c2ccc(Br)c([N+](=O)[O-])c2)no1	16	9	56	22*	-2	6	0	4
CNC(=S)N/N=C/c1cn(Cc2c(F)cccc2Cl)c2ccccc12	2	3	7	30*	-8	-13	45*	30*
O=c1c2ccccc2c(C=Nc2ccc(S(=O)(=O)N3CCCCC3)cc2)c(O)n1-c1ccc(Cl)cn1	-9	4	4	-8	-9	-20	nt	nt
CO/N=C/Cc1c([N+](=O)[O-])c(C)nn1C	-3	1	9	28*	-6	-18	-7	-11
O=C(NC(c1ccccc1)c1ccsc1)C1CCN(Cc2ccc(Oc3ccccc3)cc2)CC1 (configuration not stated)	nt	11	nt	nt	14	nt	nt	nt
COc1ccc(Br)c(C(=O)NC2CCCC2)c1	-9	0	20	22*	6	3	-9	2
CC(=O)N1CCc2c(sc(NC(=O)C3CCN(S(=O)(=O)c4cccs4)CC3)c2C(N)=O)C1	-4	2	3	nt	7	-14	nt	nt
CC12CCC3c4ccc(O)c([N+](=O)[O-])c4CCC3C1CCC2=O (configuration not stated)	nt	1	nt	nt	-9	nt	nt	nt
COc1cc(NC(=O)Nc2nc(C(N)C3CCCCC3)cs2)cc(OC)c1OC (configuration not stated)	nt	2	nt	nt	-28	nt	nt	nt
COc1ccc(C=O)cc1CSc1nnc(COc2cccc3cccnc23)o1	-25	14	42	24*	21	-25	10	27*
COc1cccc(CNC(=O)[C@H]2CCCN2C(=O)[C@H]2CCCN2C(=O)c2cccs2)c1	nt	0	nt	nt	-11	nt	nt	nt
CCC/C=C/c1ccc(CN2C(CC(C)C)C(=O)N(Cc3cn(Cc4ccco4)nn3)CCS2(=O)=O)cc1 (configuration not stated)	nt	2	nt	nt	-4	nt	nt	nt
CS(=O)(=O)c1ncc(Cl)c(C(=O)Nc2ccc(OC(F)F)cc2)n1	14	nt	53*	51*	nt	14	88*	94*
Cc1ccc([C@@H]2CC(=O)[C@@H]3CN(S(=O)(=O)c4ccc(C)cc4)[C@H](c4cccc(Cl)c4)C[C@@H]3N2S(=O)(=O)c2ccc(Cl)cc2)cc1	nt	1	nt	nt	-1	nt	nt	nt
CCOc1ccc(C(=O)NCC(=O)NNC(=O)CN(C)S(=O)(=O)c2ccc(Cl)cc2)cc1	1	-1	10	nt	-11	-13	nt	nt
Cc1ccc(NC(=O)c2ccc(Cl)c(S(=O)(=O)N3CCCCCC3)c2)nc1	-25	6	20	nt	29	-25	nt	nt

Compound activity: PubChem, The Scripps Research Institute Molecular Screening Center
